Consider five compounds from ChEMBL document CHEMBL3603801 (J Med Chem, 2015).

The nature of data set [1]: Ratio of drug level in rat brain to plasma at 0.5 mg/kg, iv after 0.5 hrs. Type of data set: ADME, organism-based. Particulars: brain and plasma, read-out: BPR. Put shortly: (§1)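 Rats given 0.5 mg/kg iv in 10% DMA + 10% Solutol HS15 + 80% saline, or for some compounds 10% DMA + 10% Solutol HS15 + 80% (30% (2-hydroxypropyl)-β-cyclodextrin in saline). Brain:plasma and CSF:plasma ratios taken at 0.5 and 2 h; quantification limit 1.00 ng/mL.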

Data set [2] can be described thus: Ratio of drug level in rat cerebrospinal fluid to plasma at 0.5 mg/kg, iv after 0.5 hrs. Format: ADME, organism-based, CSF/Plasma. Particulars: cerebrospinal fluid and plasma. Put shortly: as §1
A short description of data set [3]: Ratio of drug level in rat cerebrospinal fluid to plasma at 0.5 mg/kg, iv after 2 hrs. Type of data set: ADME, organism-based, CSF/Plasma. Particulars: cerebrospinal fluid and plasma.
Data set [4] in a line: Volume of distribution at steady state in rat at 0.5 mg/kg, iv. Type of data set: ADME, organism-based. Particulars: in vivo, read-out: Vdss.
A short description of data set [5]: Ratio of drug level in rat brain to plasma at 0.5 mg/kg, iv after 2 hrs. Format: ADME, organism-based. The settings on record: brain and plasma, read-out: BPR. Summed up: as §1
Data set [6] can be described thus: Apparent permeability across apical to basolateral side of human Caco2 cells. Format: ADME, cell-based. Particulars: Caco-2. Summed up:
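Caco-2 monolayer; apparent permeability measured in the apical-to-basolateral direction, with efflux ratio also reported.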
For orientation: Passage across Caco-2 layers is used to estimate intestinal permeability.

Data set [7] is described as follows: Oral bioavailability in rat. Type of data set: ADME, organism-based. The settings on record: in vivo.

With `Cc1cc(C#N)cc(-c2cc(-n3cccn3)ncn2)c1`, the Kp at 0.5 h in data set [1] was 1.7; in data set [2], 0.02. Also, the results for the Kp at 2 h in data set [3] and in data set [5] were 0.01 and 1.9, respectively. Besides, in data set [4], the Vd came out at 2.5 L/kg.
Consider `N#Cc1cc(Cl)cc(-c2cc(-c3ccccn3)ncn2)c1`, for which the figures for the Kp at 0.5 h in data set [1] and in data set [2] were 1.7 and 0.01, respectively. Also, the Vd in data set [4] stood at 4.4 L/kg. Also, in data set [5], the Kp at 2 h was determined as 1.9.
With `N#Cc1cc(C#N)cc(-c2cc(-c3ccc(F)cn3)ncn2)c1`, the Kp at 0.5 h stood at 5.5 in data set [1] and 0.04 in data set [2]. The Kp at 2 h in data set [3] was 0.07; in data set [5], 8.2. In addition, in data set [4], the Vd turned out to be 3.3 L/kg.
For the compound `N#Cc1cc(Cl)cc(-c2cc(-c3ccc(F)cn3)ncn2)c1`, in data set [6], the Papp A→B (usually the apparent permeability from the apical to the basolateral side of a cell layer) was determined as 13 ×10⁻⁶ cm/s. The values for the Kp at 0.5 h in data set [1] and in data set [2] were 2.9 and 0.01, respectively. The bioavailability (as a rule, the share of a dose that reaches the circulation, judged against a reference dose that is usually intravenous) in data set [7] stood at 100%. Moreover, the Vd in data set [4] was determined as 3.7 L/kg. In addition, the Kp at 2 h in data set [5] is 2.7.
Turning to `N#Cc1ccc(-c2cc(-c3cc(Cl)cc(C#N)c3)ncn2)nc1`, the Kp at 0.5 h in data set [1] is 4.7; in data set [2], 0.01. Further, the Vd in data set [4] is 4.9 L/kg. The Kp at 2 h in data set [5] came to 6.7.
